{
  "source": "ChEMBL document CHEMBL1140584",
  "about": "“Novel potent organoselenium compounds as cytotoxic agents in prostate cancer cells” (Bioorg Med Chem Lett, 2007)",
  "data": [
    {"system": "not listed separately", "assay": "Toxicity against human RWPE1 cells at 2 to 10 uM by MTT assay", "type": "cell-based, RWPE-1", "conditions": "read-out: LD50 (the source's name)", "method_in_brief": "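Non-tumorigenic human prostate RWPE-1 cells (ATCC) kept in keratinocyte-SFM supplemented with 1% FBS and 1% penicillin–streptomycin. MTT read-out as formazan absorbance at 570 nm. Viability expressed as percentage of untreated control cells and used to derive IC50.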", "units": {"CC50": "µM"}, "values": [
      {"molecule": "C[Se]/C(=N\\C(=O)c1ccccc1)NC(=O)c1ccccc1", "CC50": 4.1},
      {"molecule": "C[Se]/C(=N\\C(=O)c1ccc(C)cc1)NC(=O)c1ccc(C)cc1", "CC50": "> 10"},
      {"molecule": "C[Se]/C(=N\\C(=O)c1ccc(Cl)nc1)NC(=O)c1ccc(Cl)nc1", "CC50": "> 10"}
    ]},
    {"system": "PC-3", "assay": "Cytotoxicity against human PC3 cells at 2 to 10 uM by MTT assay", "type": "functional, cell-based", "conditions": "not given", "method_in_brief": "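PC-3 cells (ATCC, tumorigenic metastatic prostate cancer) grown in RPMI 1640 with Glutamax, 10% FBS and 1% penicillin–streptomycin. Seeded at 5·10³ cells/well in complete medium and incubated overnight at 37 °C, 5% CO₂ before compound addition. MTT formazan absorbance read at 570 nm. Percentage viable cells relative to untreated controls used to derive IC50.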", "units": {"IC50": "µM"}, "values": [
      {"molecule": "CS/C(=N\\C(=O)c1ccc(Cl)cc1)NC(=O)c1ccc(Cl)cc1", "IC50": "> 10"},
      {"molecule": "CC[Se]/C(=N\\C(=O)c1ccccc1)NC(=O)c1ccccc1", "IC50": "> 10"},
      {"molecule": "C[Se]/C(=N\\C(=O)c1ccc(Cl)cc1)NC(=O)c1ccc(Cl)cc1", "IC50": 7.6},
      {"molecule": "CC(C)[Se]/C(=N\\C(=O)c1ccccc1)NC(=O)c1ccccc1", "IC50": "> 10"},
      {"molecule": "COc1cc(OC)cc(C(=O)/N=C(/NC(=O)c2cc(OC)cc(OC)c2)[Se]C(C)C)c1", "IC50": "> 10"},
      {"molecule": "C[Se]/C(=N\\C(=O)c1ccc(C(C)(C)C)cc1)NC(=O)c1ccc(C(C)(C)C)cc1", "IC50": "> 10"},
      {"molecule": "C[Se]/C(=N\\C(=O)c1ccccc1)NC(=O)c1ccccc1", "IC50": 2.5},
      {"molecule": "CS/C(=N\\C(=O)c1cccnc1Cl)NC(=O)c1cccnc1Cl", "IC50": "> 10"},
      {"molecule": "C[Se](=O)O", "note": "[METHYLSELENINIC ACID]", "IC50": 8.38},
      {"molecule": "CS/C(=N\\C(=O)c1ccc(C)cc1)NC(=O)c1ccc(C)cc1", "IC50": "> 10"},
      {"molecule": "C[Se]/C(=N\\C(=O)c1ccc([N+](=O)[O-])cc1)NC(=O)c1ccc([N+](=O)[O-])cc1", "IC50": "> 10"},
      {"molecule": "C[Se]/C(=N\\C(=O)c1ccc(C#N)cc1)NC(=O)c1ccc(C#N)cc1", "IC50": "> 10"},
      {"molecule": "CS/C(=N\\C(=O)c1ccccc1)NC(=O)c1ccccc1", "IC50": "> 10"},
      {"molecule": "C[Se]/C(=N\\C(=O)c1ccc(C(F)(F)F)cc1)NC(=O)c1ccc(C(F)(F)F)cc1", "IC50": "> 10"},
      {"molecule": "C[Se]/C(=N\\C(=O)c1ccc(C)cc1)NC(=O)c1ccc(C)cc1", "IC50": 1.85},
      {"molecule": "CC(C)[Se]/C(=N\\C(=O)c1ccc(Cl)cc1)NC(=O)c1ccc(Cl)cc1", "IC50": "> 10"},
      {"molecule": "COc1cc(OC)cc(C(=O)/N=C(/NC(=O)c2cc(OC)cc(OC)c2)[Se]C)c1", "IC50": 6.5},
      {"molecule": "C[Se]/C(=N\\C(=O)c1ccc(Cl)nc1)NC(=O)c1ccc(Cl)nc1", "IC50": 9.14}
    ]}
  ]
}
